As usually defined, the inhibition in vivo is the relative decrease from the control value, in per cent. A lower inhibition in vivo goes with little suppression. As a reminder, the ED50 is the midpoint of the dose-response relation. Read a low ED50 as an effect at a small dose.

In assay [1] the test system is Rattus norvegicus. In words: Percent inhibition of gastric antisecretory activity in the pylorus-ligated rat at a dose of 100 mg/kg administered intraduodenally. Format: functional. As to conditions: Stomach, route intraduodenal. In outline:
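Fasted rats in groups of six, pylorus ligated under ether anaesthesia (Shay method); compound in 1% carboxymethylcellulose, or vehicle alone, given intraduodenally at 100 mg/kg. Stomach removed 7 h after abdominal closure. Gastric juice volume measured, and free acid titrated with 0.1 N NaOH to pH 3.0. Hourly free-acid output per rat expressed as percent inhibition versus vehicle controls.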

Assay [2] is filed under the species Rattus norvegicus. The assay is described as follows: animal or person. Conditions: Stomach, intraduodenal.
Assay [3] deals with Rattus norvegicus. The assay is described as follows: Antiulcer activity in male Donry rat for 50% inhibition of aspirin induced gastric lesions after intraduodenal administration. As to conditions: Stomach. Format: functional. In outline: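 Aspirin ulcer model. Male Donryu rats of 200–220 g were food-deprived 24 h, ten per group, pylorus-ligated, then dosed intraduodenally. Ten min later they received oral aspirin 100 mg/kg in 1% carboxymethylcellulose. At 7 h the summed lengths of glandular lesions gave the ulcer index (mm). ED50 by Litchfield–Wilcoxon.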

The species entered for assay [4] is Rattus norvegicus. In words: animal or person. As to conditions: Stomach, intraduodenal. This is another data set of the same source.

Compound `O=c1ccc(-c2ccccc2)nn1CC/C(S)=N/CO` returned an inhibition in vivo at 100 mg/kg in the assay on Rattus norvegicus [1] of 5.1%.

Consider `CN1[C@@H]2CC[C@H]1C[C@@H](OC(=O)C(CO)c1ccccc1)C2.O=S(=O)(O)O` (some centres undefined) [ATROPINE SULFATE], for which the ED50 in the assay listed under Rattus norvegicus [2] worked out at 0.9 mg/kg; in the assay on Rattus norvegicus [3], 4.5 mg/kg; in the assay listed under Rattus norvegicus [4], 1.1 mg/kg.

Values taken from ChEMBL document CHEMBL1122117, “Pyridazinones. 1. Synthesis and antisecretory and antiulcer activities of thio amide derivatives” (1982).
